Screens from PubChem.
HKDC1 inh: inhibitors of human hexokinase HKDC1. 0.16% of 340,000 active. Q2TB90. AID 493160. recombinant HKDC1, G6PDH/diaphorase resazurin coupled fluorescence. inhibition, % at 20 µM;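 active means inhibition above about 35% when tested at 20 µM, limit read from the data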
Target sequence (Q2TB90 whole entry, looked up): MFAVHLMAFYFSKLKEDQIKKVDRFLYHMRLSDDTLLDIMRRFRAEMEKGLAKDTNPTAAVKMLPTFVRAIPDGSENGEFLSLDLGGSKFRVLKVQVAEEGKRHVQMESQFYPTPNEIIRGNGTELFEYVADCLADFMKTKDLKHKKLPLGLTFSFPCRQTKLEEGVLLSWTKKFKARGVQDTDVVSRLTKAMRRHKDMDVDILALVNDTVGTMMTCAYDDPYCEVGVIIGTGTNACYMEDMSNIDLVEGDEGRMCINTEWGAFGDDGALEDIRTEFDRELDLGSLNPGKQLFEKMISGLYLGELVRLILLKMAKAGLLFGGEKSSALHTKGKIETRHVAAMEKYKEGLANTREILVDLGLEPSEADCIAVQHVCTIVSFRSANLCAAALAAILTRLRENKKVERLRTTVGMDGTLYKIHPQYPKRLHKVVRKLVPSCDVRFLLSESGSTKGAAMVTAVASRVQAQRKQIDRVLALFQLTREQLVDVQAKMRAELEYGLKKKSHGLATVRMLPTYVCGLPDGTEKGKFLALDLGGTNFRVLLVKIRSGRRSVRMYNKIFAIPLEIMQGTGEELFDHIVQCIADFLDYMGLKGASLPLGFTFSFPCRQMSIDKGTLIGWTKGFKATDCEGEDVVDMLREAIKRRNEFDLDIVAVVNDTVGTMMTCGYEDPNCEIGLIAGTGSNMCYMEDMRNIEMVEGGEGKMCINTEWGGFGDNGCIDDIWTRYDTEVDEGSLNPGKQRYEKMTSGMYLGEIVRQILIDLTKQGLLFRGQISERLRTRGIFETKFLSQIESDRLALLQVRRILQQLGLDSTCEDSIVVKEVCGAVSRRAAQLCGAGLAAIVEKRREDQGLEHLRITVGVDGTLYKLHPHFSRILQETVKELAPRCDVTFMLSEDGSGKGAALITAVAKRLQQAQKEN
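Assay system: in-house recombinant HK5 (HKDC1) enzyme. Input: HKDC1 at 5 µg/mL. Medium: Tris pH 8.0 buffer with MgCl2, Tween-20, BSA, BME. Dosing: single 20 µM dose. Schedule: 90 min reaction incubation at room temperature, dark. Signal: resazurin-to-resorufin fluorescence via G6PDH and diaphorase coupling, 525/613 nm. Controls: DMSO-enzyme wells negative, buffer-substituted wells positive.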
TbHK1 inh: T. brucei hexokinase 1 inhibition | recombinant TbHK1, G6PDH-coupled NADH A340 | inhibition, % at 10 µM | 0.11% of 220,000 active;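 active means inhibition of 50% or more in the single-dose primary screen; inactive means inhibition below 50%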
G6PDH counter: counter-screen for G6PDH assay hits: L. mesenteroides G6PDH inhibition; inhibition, % at 5 µM; 0.12% of 200,000 active; Purified L. mesenteroides G6PDH, diaphorase/resazurin coupled fluorescence, 45 min; in the data active means inhibition above about 50%
Diaphorase inh: diaphorase inhibition or chemical oxidation counter-screen; diaphorase resazurin-to-resorufin fluorescence, NADH, 16 min; bacterial (C. kluyveri) enzyme, not human; 0.69% of 190,000 active; AID 1217; inhibition, % at 20 µM;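 active means primary screen inhibition at 20 µM above a set limit, cut at about 50% in these data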
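controls = No-NADH positive control and DMSO neutral control | system = Clostridium kluyveri diaphorase enzyme | timing = reaction incubation of 16 min at room temperature | signal = resorufin fluorescence 544/590 nm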
PfGluPho inh: PfG6PD (Plasmodium falciparum) enzyme inhibition; AID 504690; 0.78% of 350,000 active; inhibition, % at 20 µM; PfGluPho enzyme, NADPH resazurin-diaphorase fluorescence;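 active means inhibition reaching at least a set limit at 20 µM in the primary screen, cut at about 59% in these data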
Of the large screens only hits and unclear results are named; the others gave an inactive call. An excerpt weighted towards active compounds, which were near 1.3% of everything screened.

O=C(O)CN1C(=O)/C(=C2\C(=O)N(Cc3ccccc3Cl)c3ccccc32)SC1=S	HKDC1 inh 51 (no result: TbHK1 inh, G6PDH counter, Diaphorase inh)
COc1ccc(NC(=O)c2cc3cccc(OC)c3oc2=Nc2ccc(C(=O)O)cc2)cc1OC	Diaphorase inh 78
Cc1ccc(-n2nc(C)c3c2OC(N)=C(C#N)C3c2cccs2)cc1 (centres undefined)	none
O=C1C=C(Nc2ccccc2)C(=O)c2ccccc21	none
O=C(CNc1ccc2ccccc2c1)N/N=C/c1ccc(C(=O)O)cc1	Diaphorase inh 59.4
O=C(COc1cccc(Cl)c1)N/N=C\c1cc2ccccc2nc1Cl	none
COc1ccc2c(c1)CCc1sc(NC(=O)c3ccco3)nc1-2	Diaphorase inh 55
CCOc1ccc(-n2c(=S)sc3c(=O)[nH]c(SCC(=O)N4CCC(C)CC4)nc32)cc1	Diaphorase inh 61.7
COc1ccccc1C(=O)c1c(C)c(CCC#N)n2ccccc12	none (no result: TbHK1 inh, G6PDH counter, Diaphorase inh)
COc1ccc(C(=O)CNc2ccc3ccccc3c2)cc1	Diaphorase inh 62.9
CC(C)COc1cccc(C(=O)NC(=S)NCc2cccnc2)c1	Diaphorase inh 51
Cc1sccc1C1C(C#N)=C(N)SC(N)=C1C#N	none (no result: HKDC1 inh, PfGluPho inh)
CCOC(=O)C1=C(O)c2ccccc2C(=O)/C1=C\c1ccc(C)cc1	HKDC1 inh 67.2, G6PDH counter 50.9, PfGluPho inh 95.7
COc1ccc(CCNc2cc(C)[nH]c(=O)c2)cc1OC	none (no result: TbHK1 inh, G6PDH counter, Diaphorase inh)
Cc1cc(C(=O)COc2cccnc2[N+](=O)[O-])c(C)n1Cc1cccs1	Diaphorase inh 60
Cc1cc(C#N)c(C)c(SCc2[nH]nc3c2C(c2ccccc2)C(C#N)=C(N)O3)n1 (centres undefined)	Diaphorase inh 54
COc1ccc(-c2csc3nc[nH]c(=O)c23)cc1OC	none (no result: TbHK1 inh, G6PDH counter, Diaphorase inh)
Oc1cccc(C=Nc2cccc3ccccc23)c1O	none (no result: TbHK1 inh, G6PDH counter, Diaphorase inh)
CCCCCCNC(=O)N[C@@H](C(=O)NCCC[C@H]1CN2C(=NC[C@@H]2Cc2ccccc2)N1CCc1cccc(OC)c1)C(C)C	PfGluPho inh 64 (no result: G6PDH counter, Diaphorase inh)
COC(=O)C1=C(C)N(C)C(=O)NC1c1cc2c(cc1[N+](=O)[O-])OCO2 (centres undefined)	Diaphorase inh 59.0
Cc1cccc(NC(=O)CN(CC2CCCO2)C(=O)c2ccc(S(C)(=O)=O)cc2)c1C (centres undefined)	none (no result: TbHK1 inh, G6PDH counter, Diaphorase inh)
Cc1c(Cl)sn(-c2ccc(Cl)cc2)c1=O	PfGluPho inh 106
CC(=O)Oc1ccc2c(C)cc(=O)[nH]c2c1	none
COc1cccc(Nc2nc(C)cc(C)c2C#N)c1	none
CCOC(=O)c1c(NC(=O)c2ccco2)n(C2CCCCC2)c2nc3ccccc3nc12	Diaphorase inh 69
Cc1ccc(NC(=S)Nc2cccc3cnccc23)c(C)c1	Diaphorase inh 59.1
CCN(CC)c1nc2c3c(nc4c(c3c1C#N)CC(=O)N4c1ccc(Cl)cc1)NC(C)=N2	Diaphorase inh 58
N#Cc1c2nc3ccccc3nc2n2cc(NC(=O)c3ccc(F)cc3)ccc12	Diaphorase inh 90
CCOc1c(Cl)cc(CNc2ccc(N3CCCC3)cc2)cc1OC	Diaphorase inh 74.4
O=C1c2cccc3c(N4CCCCC4)ccc(c23)C(=O)N1c1ccccn1	Diaphorase inh 52
COC(=O)C1=C(C)N(CCCC(=O)O)C(=O)NC1c1cc2c(cc1[N+](=O)[O-])OCO2 (centres undefined)	none
OCCCNC(=S)Nc1ccc2nccnc2c1	none
Cc1cccc(C(=O)Nc2nnc(S(=O)(=O)N(C)Cc3ccco3)s2)c1	PfGluPho inh 95 (no result: TbHK1 inh, G6PDH counter, Diaphorase inh)
Cc1snc(SCC(=O)c2ccc([N+](=O)[O-])cc2)c1C#N	PfGluPho inh 62.2
Oc1ccc(/C=N/Nc2ccnc3cc(Cl)ccc23)cc1O	none (no result: G6PDH counter, Diaphorase inh)
Cc1cc(C)cc(N=Cc2ccc([N+](=O)[O-])s2)c1	PfGluPho inh 62
CC(C)CC(=O)NC(=S)Nc1cccc2nsnc12	none
CCN(C(=O)c1c(C)cc(=O)oc1C)c1ccc2c(c1)OCO2	none
C=CCCC(=O)N1CCC(n2nccc2NC(=O)c2ccc(OC)cc2)CC1	none (no result: TbHK1 inh, G6PDH counter, Diaphorase inh)
Cc1ccc(SCCc2cc[n+](CC(=O)c3ccccc3)cc2)cc1	none
CCCCCC(=O)Nc1cc(S(=O)(=O)N2CCCCC2)ccc1N1CCCCC1	none (no result: TbHK1 inh, G6PDH counter, Diaphorase inh)
NS(=O)(=O)c1ccc(CCNC(=O)Cc2c[nH]c3ccccc23)cc1	none
O=C(N/N=C/c1ccc(-c2ccccc2[N+](=O)[O-])o1)[C@H]1C[C@@H]1c1ccccc1	Diaphorase inh 51.7
COc1ccc(NC(=O)N2c3ccc(OC)cc3C(C)=CC2(C)C)cc1	none
O=C(N/N=C/c1ccccc1Cl)c1nc2ccc([N+](=O)[O-])cc2c(=O)[nH]1	Diaphorase inh 57.9
CC(C)(C)c1ccc(S(=O)(=O)NCC(=O)Nc2sc3c(c2C(N)=O)CCCC3)cc1	none
C=CCNc1nc(C(=O)OCC(=O)Nc2cccc(SC)c2)cs1	none (no result: TbHK1 inh, G6PDH counter, Diaphorase inh)
COCC(=O)N/N=C/c1c(C)[nH]n(-c2ccccc2)c1=O	none
O=C(CSc1nnnn1-c1ccccc1)N1N=CCC1c1ccccc1 (centres undefined)	none
O=C(NCCOc1ccccc1)C(=O)NCC1CCCO1 (centres undefined)	none
CCOC(=O)/C=C/C(=O)OCC(=O)Nc1ccc(Cl)cn1	none
CCOC(=O)c1ccccc1-c1csc(N)n1	Diaphorase inh 81
CCC(=O)Nc1c(C#N)c2nc3ccccc3nc2n1C1CCCCC1	none
Oc1cccc(C=NCc2ccccc2)c1O	G6PDH counter 60.2, Diaphorase inh 61.7
N#CC1=C(N)SC(N)=C(C#N)C1CCC1CCCCC1	Diaphorase inh 53.6 (no result: HKDC1 inh, PfGluPho inh)
Cn1c(SCc2ccccc2)nccc1=O	none (no result: TbHK1 inh, G6PDH counter, Diaphorase inh)
Cc1[nH]c2ccccc2c1C(C#N)(C#N)C1C(=O)c2ccccc2C1=O	HKDC1 inh 57.1, PfGluPho inh 122.1 (no result: G6PDH counter, Diaphorase inh)
Cc1ccc(NCc2ccc(O)c3ncccc23)cc1	Diaphorase inh 70
Cc1cc(C)c2c(=O)n(CC(=O)NCCCN3CCOCC3)sc2n1	PfGluPho inh 70
Cc1nn(-c2ccc(C(=O)O)cc2)c(C)c1Cl	none
CN(C)/N=C/c1c(O)ccc2ccccc12	none
CCN(Cc1ccncc1)Cc1c(O)ccc2ccccc12	Diaphorase inh 64
CC(=O)N/N=C/c1c(C)[nH]n(-c2ccccc2)c1=O	Diaphorase inh 56
NC(=S)n1[nH]c(-c2ccc([N+](=O)[O-])cc2)c(N=Nc2cccc([N+](=O)[O-])c2)c1=O	Diaphorase inh 79
COc1ccc(Nc2nc(-c3ccc(OC)cc3)cs2)cc1	none
O=C(CSc1nc2scc(-c3ccccc3)c2c(=O)[nH]1)N1CCCCC1	none
O=C(C[n+]1ccc(CCSc2ccc(F)cc2)cc1)c1ccccc1	PfGluPho inh 70
CCn1cc(C(=O)Nc2cc3c(cc2NC(C)=O)OCCO3)c(=O)c2ccc(C)nc21	none (no result: HKDC1 inh, G6PDH counter, Diaphorase inh, PfGluPho inh)
Cn1cnnc1SCC(=O)NN1C(=O)NC(C)(c2ccccc2)C1=O (centres undefined)	none (no result: G6PDH counter, Diaphorase inh)
COc1ccc(-n2c(NC(=O)c3ccco3)c(C#N)c3nc4ccccc4nc32)cc1	Diaphorase inh 70
